Test results as given in PubChem BioAssay AID871 (The Scripps Research Institute Molecular Screening Center, 2007).
The whole screen tested about 190,000 compounds, of which about 1,800 (0.95%) were called active.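 How the source made its calls: active means activation above the screen-wide mean of compound activation plus 3 SD (cut at about 130% in these data); inactive means the rest.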 Many of the other results were omitted from the sample, so actives are more common in it than they were.

Test: IL-6 driven STAT3 reporter potentiators, primary screen, U3A cells, luciferase, luminescence, MLSCN library (AID 871);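 further: 0% = background luminescence of wells with medium and substrate only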
Conditions: IL-6 STAT3-luciferase reporter, at 5.6 µM, stronger effect = higher value, 100% = signal with IL-6 EC80 alone
Method in brief: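 Test system: Human STAT1-deficient U3A cells with stable STAT3-luciferase reporter | Also added: Interleukin-6, 33 ng/mL | Timing: Compound pre-incubation 1 h before IL-6, then 6 h stimulation at 37 °C | Technique: Luciferase reporter luminescence | Read-out: Percent of IL-6-only median luminescence | Benchmarks: IL-6-only wells as 100% reference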

Activation (% of control), active:
COC(=O)c1[nH]c2ccccc2c1NC(=O)CN1CCCc2ccccc21 154%
CCOC(=O)CN(C)Cc1c[nH]c2ccccc12 137%
CCn1c(SCC(=O)N/N=C/C=C/c2ccccc2[N+](=O)[O-])nnc1-c1ccccc1 138%
O=C(NCc1ccco1)c1cccn2c(=O)c3c4c(sc3nc12)CCCC4 154%
CC(=O)Nc1ccc(NC(=O)COc2ccccc2C(=O)Nc2cccc(Cl)c2Cl)cc1 136%
NNc1nc2c(Cl)cccc2s1 134%
COc1cccc(NC(=S)C(C#N)=C2N(C)c3ccccc3N2C)c1 145%
N#Cc1c(C(F)(F)F)cc(-c2ccc(Cl)cc2)nc1SCC(=O)O 142%
O=c1[nH]c(CSc2ncc(-c3ccc(F)cc3)n2Cc2ccco2)nc2ccccc12 152%
OC(COc1ccc2ccccc2c1)CN1CCOCC1 (centres undefined) 159%
Cc1ccc(NC(=O)c2cc([N+](=O)[O-])ccc2Cl)c(O)c1 138%
COc1ccccc1C1C2=C(COC2=O)Nc2cc3c(cc21)OCO3 (centres undefined) 144%
C=CCCC(=O)Nc1nc(C)c(-c2csc(Nc3ccc(Cl)cc3)n2)s1 159%
O=C1CCCN1CCCNc1ncnc2c1[nH]c1ccccc12 151%
COc1ccc(C2c3[nH]c4ccccc4c3CCN2CCCn2cccn2)cc1C (centres undefined) 148%
COc1cccc(-n2c(=S)[nH]c3c(oc4ccccc43)c2=O)c1 136%
COc1ccc(NC(=O)ON=C2c3ccccc3-c3ccccc32)cc1 152%
C=CCn1c(-c2ccccc2OCC)n[nH]c1=S 158%
Cc1nc2ccccc2cc1O 163%
Cc1cccc(C(=O)N2CCc3c([nH]c4ccccc34)C2CC(C)C)n1 (centres undefined) 145%
Cc1cccc(N(CC(=O)N=Nc2c(O)[nH]c3ccccc23)S(C)(=O)=O)c1C 140%
COc1cc(OC)cc(C(=O)N[C@H](C(=O)Nc2nc3ccccc3[nH]2)C(C)C)c1 148%

Activation (% of control), inactive:
CCCOc1ccccc1C1CC(=O)Nc2cc3c(cc21)OCO3 (centres undefined) 66.4%
Cn1cccc1-c1nc2ccccc2n1C 89.2%
COc1ccc(C(CC(=O)c2ccccc2)S(=O)(=O)c2ccccc2)cc1 (centres undefined) 110%
Cc1cccc2c(=O)n3c(nc12)CCCCC3 102%
CCCn1c(C)cc(/C=C(\C#N)C(=O)OCC(=O)Nc2cc(OC)c(OC)c(OC)c2)c1C 103%
COc1cc(C(=O)Nc2nccs2)cc(OC)c1OC 81%
O=C(c1ccc(-c2ccccc2)cc1)C1CCCN(C(=O)c2cncs2)C1 (centres undefined) 98.2%
CC(C)OCCCNc1ncnc2c1[nH]c1ccc(F)cc12 36.3%
COc1ccc([N+](=O)[O-])cc1NC(=O)C(C)OC(=O)C1c2ccccc2Oc2ccccc21 (centres undefined) 106%
NC1=NC(=O)C(Cc2cccc(Cl)c2Cl)S1 (centres undefined) 98.2%
CC(C)C(C)(C#N)NC(=O)CSc1nc2scc(-c3ccccc3)c2c(=O)[nH]1 (centres undefined) 108%
Cc1c(CCO)c(=O)n(-c2ccccc2)n1S(=O)(=O)c1ccc(F)cc1 100%
COCc1ccc(C(=O)N2CCc3c([nH]c4ccccc34)C2c2ccccn2)s1 (centres undefined) 96.9%
CC(C)CNC(=O)COC(=O)/C=C/c1ccco1 105%
Cc1ccc(O)c(CNc2nc3ccccc3n2C)c1 102%
O=C(Cc1ccccc1Cl)N1CCN(c2ccccn2)CC1 100%
Cc1ccc(OCC(=O)N/N=C/c2ccncc2)cc1 95.8%
CN(C)c1ccc(C=C2C(=O)OC3(CCCC3)OC2=O)cc1 103%
O=C(CSc1ncnc2scc(-c3ccccc3)c12)NCc1ccc2c(c1)OCO2 103%
N#Cc1ccc(C(=O)Nc2cccc3cccnc23)c(F)c1 87.4%
CCOC(=O)c1c(-c2ccccc2)csc1NC(=S)NC(=O)c1ccccc1 106%
Cc1nc(NC(=O)CN(C)S(=O)(=O)c2ccc(Cl)cc2)sc1C 106%
O=C(/C=C/c1ccc(F)cc1)NCCNC(=O)/C=C/c1ccc(F)cc1 95%
Fc1ccc(-c2nnc(CSc3nnc(-c4ccc5c(c4)OCO5)o3)o2)cc1 102%
COc1cc(NS(=O)(=O)c2ccc(N=Cc3c(C)[nH]n(-c4ccccc4)c3=O)cc2)nc(OC)n1 111%
CCC(=O)N(Cc1ccccc1)c1ccccn1 101%
Cc1ccc(Cn2c(C)nc3c(c2=O)c2nc4ccccc4nc2n3Cc2ccco2)cc1 107%
CCCCCCCCc1c(O)nc(-n2[nH]c(C)c(CCO)c2=O)[nH]c1=O 102%
CC(C(=O)O)n1cnc2sc3c(c2c1=O)CCCC3 (centres undefined) 102%
COc1ccc2c(CC(=O)OCC(=O)Nc3ccccc3[N+](=O)[O-])coc2c1 110%
CC(C)C(=O)Nc1cccc(NC(=O)c2ccc([N+](=O)[O-])cc2Cl)c1 106%
Cc1cc(C)cc(OCC(=O)NCc2cc(C)nc3ccccc23)c1 92.5%
COc1ccc(CC(=O)Nc2ccccc2NC(=O)c2ccco2)cc1OC 100%
Cc1c(Cl)c([N+](=O)[O-])nn1CCCC(=O)NC(C)c1ccccc1 (centres undefined) 101%
CN(NC(=O)c1ccccc1F)c1nc(C(F)(F)F)nc2ccccc12 115%
Cc1nn(Cc2ccc(Cl)c(Cl)c2)c(C)c1NC(=O)c1cc(C2CC2)on1 92.8%
Cc1ccn(-c2cccc(-n3ccc(C)n3)n2)n1 93.6%
CSCCC(Nc1nc2ccccc2s1)C(=O)O (centres undefined) 99.7%
CN1CCN(CCCCOc2ccccc2-c2ccccc2)CC1 96.6%
O=C(NCc1cccs1)C1CCN(S(=O)(=O)c2ccc(Cl)cc2)CC1 104%
Nc1ccc(S(=O)(=O)Nc2nccc(/C=C/c3ccc(Br)s3)n2)cc1 92.4%
CCc1nnc(NC(=O)[C@@H](NC(=O)c2cccc(C)c2)C(C)C)s1 101%
CCN1CCN(c2ccc(NC(=O)c3cnccn3)cc2)CC1 100%
COc1cc(OC)cc(C(=O)N[C@H](C(=O)OCC(=O)NC(C)c2ccccc2)C(C)C)c1 (some centres undefined) 102%
COc1cccc2c1CCC(NC(C)=O)C2=O (centres undefined) 104%
CCOc1ccc(-n2c(SCC(=O)NC3CCS(=O)(=O)C3)nnc2-c2cccnc2)cc1 (centres undefined) 99.7%
COc1ccc(NC(=O)C(Br)C(C)C)cc1 (centres undefined) 101%
COc1ccc(C2C(C(C)=O)=C(O)C(=O)N2CCc2c[nH]c3ccccc23)cc1 (centres undefined) 108%
Cc1ccc2c(Cl)c(C(=O)Nc3nn[nH]n3)sc2c1 96%
Cc1cccc(OP(=O)(Nc2c(C)n(C)n(-c3ccccc3)c2=O)Oc2cccc(C)c2)c1 98.3%
CN(NC(=O)c1ccccc1)c1nc2ccccc2nc1C(F)(F)F 96%
COc1ccccc1-c1nnc(SCC(=O)Nc2cc(C)on2)o1 91%
Cc1cccc(NC(=S)Nc2ccc(Cl)c(Cl)c2)c1 92.4%
COc1cccc(C(=O)Nc2ccc(N3CCCC3)cc2)c1 90.1%
CCOC(=O)C1C(c2ccc(Cl)cc2)NC(=S)NC1(O)C(F)(F)F (centres undefined) 98.2%
c1ccc(C2c3[nH]c4ccccc4c3CCN2Cc2cccn2-c2cccnc2)nc1 (centres undefined) 94%
CN(C)S(=O)(=O)c1cccc(NC(=S)NCc2ccc3c(c2)OCO3)c1 95.2%
O=C(CSc1ccccc1F)NC1CCS(=O)(=O)C1 (centres undefined) 95.7%
COc1cccc2sc(NNC(=O)c3nc4ccccc4s3)nc12 120%
CCC(C)NC(=O)CN(C1CCCCC1)S(C)(=O)=O (centres undefined) 105%
COc1ccc(OC)c2c1sc(=NC(=O)CN1C(=O)CCC1=O)n2C 101%
O=C(O)/C(=C/c1cccnc1)NC(=O)c1ccccc1 107%
O=C(O)CCCCc1nc2ccccc2s1 94.9%
Cc1ccc(NC(=O)c2cc(-c3ccc(C)o3)nc3ccccc23)nc1 104%
CCOc1ccc2c(=O)c(-c3ccc4c(c3)OCCCO4)c(C)oc2c1 98.4%
COc1ccc(-n2c(=S)[nH]c3sc4c(c3c2=O)CCc2ccccc2-4)cc1 112%
O=C1NC(c2ccccc2)=NC1(Nc1ccccn1)C(F)(F)F (centres undefined) 100%
Cc1ccc(-n2c(SCC(=O)N/N=C/C=C/c3ccccc3[N+](=O)[O-])nc3ccccc3c2=O)cc1 97.7%
Cc1cc(O)cc(O)c1C(=O)Cc1cnn(-c2ccccc2)c1 92.8%
Cc1scc(C(=O)NNC(=S)NCC(C)C)c1C 97.6%
Cc1nc(C)c(C(=O)Nc2cccc(C)c2C)o1 105%
COc1ccc(/C=C(\NC(=O)c2ccc(OCC(C)C)cc2)C(=O)OCc2ccco2)cc1 111%
O=C(CSc1nc2ccccc2[nH]1)N/N=C/C=C\c1ccccc1[N+](=O)[O-] 96.6%
COc1ccc(N2C(=O)CC(Nc3ccc(F)cc3)C2=O)c([N+](=O)[O-])c1 (centres undefined) 92.9%
COc1ccc(/C=N/n2c(C)cc(C)cc2=O)cc1 83.5%
COc1ccc(C=Nc2cccc3ncccc23)cc1 109%
CCOc1ccc(-n2c(O)c(/C=N/c3ccnn3Cc3ccncc3)c3ccccc3c2=O)cc1 105%
